The results in this text go back to ChEMBL document CHEMBL4610039, “Design, synthesis and apoptosis-related antiproliferative activities of chelidonine derivatives” (Bioorg Med Chem Lett, 2020).

One assay has as its system HepG2. The experiment in a line: Antiproliferative activity against human HepG2 cells assessed as reduction in cell growth after 72 hrs by MTT assay. To be noted: HepG2, 72 h. The assay is classed as functional, cell-based. Put shortly: (§1)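 Human HepG2, MCF-7, HCT-116 and K562 tumour cells plus normal L-02 hepatocytes and PBMCs were exposed to compounds for 72 h and growth was read by MTT. 5-Fu served as positive control. IC50 is the concentration inhibiting 50% of cell growth, given as mean ± standard deviation of three independent experiments.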

In a further assay the test system is L02. In words: Antiproliferative activity against human L02 cells assessed as reduction in cell growth after 72 hrs by MTT assay. It counts as functional, cell-based. To be noted: L02, 72 h. Put shortly:
as §1
A general note: Tetrazolium dyes change colour on reduction, which living cells bring about.

The subject of a further assay is MCF7. The experiment in a line: Antiproliferative activity against human MCF7 cells assessed as reduction in cell growth after 72 hrs by MTT assay. To be noted: MCF7, 72 h. The assay is classed as functional, cell-based. Put shortly: as §1
The subject of another assay is K562. In words: Antiproliferative activity against human K562 cells assessed as reduction in cell growth after 72 hrs by MTT assay. It counts as functional, cell-based. To be noted: K562, 72 h. The method, boiled down:
as §1

Another assay deals with HCT-116. The experiment in a line: Antiproliferative activity against human HCT116 cells assessed as reduction in cell growth after 72 hrs by MTT assay. It counts as functional, cell-based. To be noted: HCT-116, 72 h. Put shortly:
as §1

A further assay has as its system PBMC. In words: Cytotoxicity against human PBMC assessed as reduction in cell growth after 72 hrs by MTT assay. The assay is classed as cell-based. The method, boiled down: as §1

One may read the IC50 as the concentration needed to halve the response being measured.

`CN1Cc2c(ccc3c2OCO3)[C@H]2[C@@H](OC(=O)CCCC(=O)OCCCCCCOc3no[n+]([O-])c3S(=O)(=O)c3ccccc3)Cc3cc4c(cc3[C@H]21)OCO4`: the IC50 with HepG2 is above 40 µM; in the assay on L02 it was above 40 µM; in the assay on MCF7 it was 13.2 µM; in the assay with K562, 9.59 µM; with HCT-116, above 40 µM; with PBMC, above 40 µM.

For `O=c1[nH]cc(F)c(=O)[nH]1` [FLUOROURACIL], the half-maximal inhibitory concentration (IC50) is 32.6 µM in the assay on HepG2; above 40 µM with L02; 26.7 µM in the assay on MCF7; 3.94 µM with K562; 6.86 µM in the assay with HCT-116; above 40 µM with PBMC.

Regarding `CN1Cc2c(ccc3c2OCO3)[C@H]2[C@@H](OC(=O)CCCC(=O)NCCOc3no[n+]([O-])c3S(=O)(=O)c3ccccc3)Cc3cc4c(cc3[C@H]21)OCO4`, the IC50 with HepG2 is 26.4 µM; in the assay on L02 it was above 40 µM; in the assay on MCF7, 14.6 µM; in the assay with K562, 12.1 µM; with HCT-116 it was above 40 µM; in the assay with PBMC, above 40 µM.

Regarding `CN1Cc2c(ccc3c2OCO3)[C@H]2[C@@H](OC(=O)CCCC(=O)NCCCOc3no[n+]([O-])c3S(=O)(=O)c3ccccc3)Cc3cc4c(cc3[C@H]21)OCO4`, the 50% inhibitory concentration (IC50) is 10.7 µM in the assay with HepG2; 19.9 µM in the assay on L02; 5.29 µM with MCF7; 3.18 µM with K562; 7.25 µM in the assay with HCT-116; above 40 µM with PBMC.

Take `CC(CNC(=O)CCC(=O)O[C@H]1Cc2cc3c(cc2[C@@H]2[C@H]1c1ccc4c(c1CN2C)OCO4)OCO3)Oc1no[n+]([O-])c1S(=O)(=O)c1ccccc1` (stereo partly specified): the half-maximal inhibitory concentration (IC50) in the assay with HepG2 was 19.4 µM; in the assay on L02 it was above 40 µM; in the assay on MCF7, 8.37 µM; in the assay on K562 it was 6.94 µM; in the assay on HCT-116, 16.4 µM; in the assay with PBMC, above 40 µM.

`CN1Cc2c(ccc3c2OCO3)[C@H]2[C@@H](OC(=O)CCC(=O)OCCOCCOc3no[n+]([O-])c3S(=O)(=O)c3ccccc3)Cc3cc4c(cc3[C@H]21)OCO4`: the half-maximal inhibitory concentration (IC50) was 8.65 µM in the assay with HepG2; 23.9 µM in the assay with L02; 8.92 µM in the assay with MCF7; 4.52 µM with K562; 8.68 µM with HCT-116; above 40 µM in the assay with PBMC.

`CN1Cc2c(ccc3c2OCO3)[C@H]2[C@@H](OC(=O)CCC(=O)NCCOc3no[n+]([O-])c3S(=O)(=O)c3ccccc3)Cc3cc4c(cc3[C@H]21)OCO4`: the concentration for half-maximal inhibition (IC50) with HepG2 is 11.4 µM; with L02 it was 27.7 µM; in the assay with MCF7 it was 7.94 µM; with K562 it was 3.17 µM; in the assay on HCT-116, 11.5 µM; in the assay with PBMC, above 40 µM.

As for `CN1Cc2c(ccc3c2OCO3)[C@H]2[C@@H](OC(=O)CCC(=O)OCC#CCOc3no[n+]([O-])c3S(=O)(=O)c3ccccc3)Cc3cc4c(cc3[C@H]21)OCO4`, the half-maximal inhibitory concentration (IC50) in the assay on HepG2 was 14.4 µM; with L02, 28.2 µM; with MCF7, 5.41 µM; in the assay on K562, 3.78 µM; in the assay on HCT-116, 23.5 µM; in the assay on PBMC, above 40 µM.

Consider `CN1Cc2c(ccc3c2OCO3)[C@H]2[C@@H](OC(=O)CCCC(=O)OCCOCCOc3no[n+]([O-])c3S(=O)(=O)c3ccccc3)Cc3cc4c(cc3[C@H]21)OCO4`, for which the IC50 in the assay with HepG2 was 6.55 µM; in the assay on L02, 16.5 µM; with MCF7, 6.55 µM; with K562 it was 2.6 µM; in the assay with HCT-116, 8.47 µM; with PBMC, above 40 µM.

On to `CN1Cc2c(ccc3c2OCO3)[C@H]2[C@@H](OC(=O)CCCC(=O)OCCCCOc3no[n+]([O-])c3S(=O)(=O)c3ccccc3)Cc3cc4c(cc3[C@H]21)OCO4`, for which the IC50 was 19.6 µM with HepG2; above 40 µM in the assay on L02; 6.81 µM in the assay on MCF7; 6.14 µM in the assay on K562; 19.1 µM in the assay on HCT-116; above 40 µM in the assay with PBMC.

Turning to `CN1Cc2c(ccc3c2OCO3)[C@H]2[C@@H](OC(=O)CCC(=O)NCCCOc3no[n+]([O-])c3S(=O)(=O)c3ccccc3)Cc3cc4c(cc3[C@H]21)OCO4`, the concentration for half-maximal inhibition (IC50) in the assay on HepG2 is 16.8 µM; in the assay with L02, 36.5 µM; with MCF7, 13.6 µM; in the assay on K562, 9.8 µM; in the assay with HCT-116 it was 17.3 µM; with PBMC it was above 40 µM.

Regarding `CN1Cc2c(ccc3c2OCO3)[C@@H]2[C@H]1c1cc3c(cc1C[C@@H]2O)OCO3` [CHELIDONINE], the 50% inhibitory concentration (IC50) was above 40 µM in the assay with HepG2; above 40 µM in the assay with L02; above 40 µM in the assay on MCF7; 17.7 µM in the assay with K562; above 40 µM in the assay with HCT-116; above 40 µM in the assay with PBMC.

`CN1Cc2c(ccc3c2OCO3)[C@H]2[C@@H](OC(=O)CCC(=O)OCCCCCCOc3no[n+]([O-])c3S(=O)(=O)c3ccccc3)Cc3cc4c(cc3[C@H]21)OCO4`: the IC50 was 9.45 µM with HepG2; above 40 µM with L02; 7.94 µM in the assay on MCF7; 7.61 µM in the assay with K562; 16.6 µM with HCT-116; above 40 µM in the assay with PBMC.

Regarding `CN1Cc2c(ccc3c2OCO3)[C@H]2[C@@H](OC(=O)CCC(=O)OCCCCOc3no[n+]([O-])c3S(=O)(=O)c3ccccc3)Cc3cc4c(cc3[C@H]21)OCO4`, the concentration for half-maximal inhibition (IC50) with HepG2 was 6.39 µM; with L02, 19.7 µM; in the assay with MCF7 it was 4.78 µM; with K562, 2.91 µM; in the assay on HCT-116 it was 8.27 µM; in the assay with PBMC it was above 40 µM.

Consider `CN1Cc2c(ccc3c2OCO3)[C@H]2[C@@H](OC(=O)CCC(=O)OCCCOc3no[n+]([O-])c3S(=O)(=O)c3ccccc3)Cc3cc4c(cc3[C@H]21)OCO4`, for which the IC50 is 10.5 µM in the assay on HepG2; 14.6 µM in the assay on L02; 3.68 µM in the assay with MCF7; 3.08 µM in the assay on K562; 15.7 µM with HCT-116; above 40 µM with PBMC.

In the case of `CC(CNC(=O)CCCC(=O)O[C@H]1Cc2cc3c(cc2[C@@H]2[C@H]1c1ccc4c(c1CN2C)OCO4)OCO3)Oc1no[n+]([O-])c1S(=O)(=O)c1ccccc1` (stereo partly specified), the half-inhibitory concentration (IC50) in the assay on HepG2 is 7.59 µM; with L02 it was 23.4 µM; with MCF7, 4.92 µM; in the assay with K562, 2.68 µM; in the assay with HCT-116, 12.2 µM; in the assay with PBMC, above 40 µM.
